ChEMBL document CHEMBL5338759, “N-Phenyl-1-(phenylsulfonyl)-1H-1,2,4-triazol-3-amine as a New Class of HIV-1 Non-nucleoside Reverse Transcriptase Inhibitor” (J Med Chem, 2023)

Columns and labels:
[1] = Subacute toxicity in BALB/c mouse assessed as reduction in aminotransferases level at 25 to 250 mg/kg, IG measured daily for 30 days; assay type: organism-based; conditions: in vivo, po, 720 h, dose 25-250 mg/kg, time 30 day
Procedure, shortened: (§1)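 Dosing was daily intragastric 25 or 250 mg/kg in 1% starch gel (0.2 ml/20 g) for 30 days in male Balb/C mice, 17 per group, with starch gel controls. After the final dose, mice were fasted for 2 h with water available, then bled. Serum was clotted for 30 min at room temperature and centrifuged at 3500 rpm. Total protein, urea, creatinine, AST, ALT and alkaline phosphatase were assayed and compared by Mann-Whitney with Holm-Šídák, p < 0.05.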

[2] = Subacute toxicity in BALB/c mouse assessed as reduction in urea level at 25 to 250 mg/kg, IG measured daily for 30 days; assay type: organism-based; conditions: in vivo, po, 720 h, dose 25-250 mg/kg, time 30 day; procedure, shortened: as §1
[3] = Selectivity ratio of IC50 for antiviral activity against wild type HIV1 IIIB infected in human TZM-bl cells to IC50 for antiviral activity against HIV1 harboring Y181C mutant infected in human TZM-bl cells; assay type: toxicity, cell-based; conditions: human immunodeficiency virus 1
Procedure, shortened: (§2)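 TZM-bl cells (2x10⁵/mL) with 15 µg/mL DEAE-dextran were infected with HIV-1 IIIB, A17 (K103N/Y181C) IIIB variant, or NL4-3-based NNRTI-resistant mutants. Compound was present at 0.05–500 nM (DMSO held constant, 0.005% or 0.05%) for 48 hr at 37°C, 5% CO₂.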

[4] = Cmax in BALB/c mouse plasma at 250 mg/kg, IG measured at 0.5 to 24 hrs by HPLC-MS analysis; assay type: ADME, organism-based; design: time lower 0.5 hrs, dose 250 mg/kg, time upper 24 hrs, route ig; conditions: in vivo, po
Procedure, shortened: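 Mice (~20 g; food withheld 1 h before and after dosing), single dose as 0.5 ml suspension in 1% CMC/0.05% Tween 80 by gavage. Three animals per time point (0.5–24 h). Heparinized plasma frozen at -20°C, quantified by UPLC-ESI(+)-QTOF-MS (EIC m/z 476.0691) against plasma-matrix standards. LLOQ 5 ng/ml, lower values set to 2.5 ng/ml. Noncompartmental analysis.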

[5] = Subacute toxicity in BALB/c mouse assessed as effect on kidney weight at 25 to 250 mg/kg, IG measured daily for 30 days; assay type: organism-based; conditions: in vivo, po, 720 h, dose 25-250 mg/kg, time 30 day
[6] = Subacute toxicity in BALB/c mouse assessed as effect on lung weight at 25 to 250 mg/kg, IG measured daily for 30 days; assay type: organism-based; conditions: in vivo, po, 720 h, dose 25-250 mg/kg, time 30 day
[7] = Subacute toxicity in BALB/c mouse assessed as reduction in platelets count at 25 to 250 mg/kg, IG measured daily for 30 days; assay type: organism-based; conditions: in vivo, po, 720 h, dose 25-250 mg/kg, time 30 day
[8] = AUC (0 to 24 hrs) in BALB/c mouse plasma at 250 mg/kg, IG measured at 0.5 to 24 hrs by HPLC-MS analysis; assay type: ADME, organism-based; design: time upper 24 hrs, time lower 0.5 hrs, dose 250 mg/kg, route ig; conditions: po
Procedure, shortened: (§3)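 Mice averaging 20 g (24 animals) were fasted 1 h before and 1 h after dosing. They received 250 mg/kg as 0.5 ml suspension in 1% CMC, 0.05% Tween 80 by intragastric intubation. Blood and brain were taken after decapitation at 0.5, 1, 2, 3, 5, 8 and 24 h (3 per time point). Plasma was frozen at -20°C and brain at -120 °C. Quantification was by UPLC-HRMS (ESI+, EIC m/z 476.0691) against plasma-matrix standards. Parameters were derived by noncompartmental analysis; LLOQ 5 ng/ml, with values below it set to 2.5.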

[9] = Subacute toxicity in BALB/c mouse assessed as reduction in alkaline phosphatase level at 250 mg/kg, IG measured daily for 30 days; assay type: organism-based; conditions: in vivo, po, 720 h, time 30 day; procedure, shortened: as §1
[10] = Subacute toxicity in BALB/c mouse assessed as pathological change in intestine at 25 to 250 mg/kg, IG measured daily for 30 days by H and E staining based histological analysis; assay type: organism-based; conditions: in vivo, po, 720 h, dose 25-250 mg/kg, time 30 day
Procedure, shortened: (§4)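 Male Balb/C mice (17 per group) received 25 or 250 mg/kg intragastrically in 1% starch gel once daily for 30 days, against starch gel controls. Internal organs were examined macroscopically after the study. Sections were paraffin-embedded and stained with hematoxylin and eosin.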

[11] = Subacute toxicity in BALB/c mouse assessed as effect on heart weight at 25 to 250 mg/kg, IG measured daily for 30 days; assay type: organism-based; conditions: in vivo, po, 720 h, dose 25-250 mg/kg, time 30 day
[12] = molecular target: Voltage-gated inwardly rectifying potassium channel KCNH2 (Homo sapiens, UniProt Q12809); assay: Inhibition of hERG by fluorescence polarization assay; assay type: toxicity
[13] = Cmax in BALB/c mouse brain at 250 mg/kg, IG measured at 0.5 to 24 hrs by HPLC-MS analysis; assay type: ADME, organism-based; design: time 0.5-24 hrs, dose 250 mg/kg, route ig; conditions: po; procedure, shortened: as §3
[14] = Subacute toxicity in BALB/c mouse assessed as reduction in reticulocytes count at 25 to 250 mg/kg, IG measured daily for 30 days; assay type: organism-based; conditions: in vivo, po, 720 h, dose 25-250 mg/kg, time 30 day
[15] = Subacute toxicity in BALB/c mouse assessed as pathological change in heart at 25 to 250 mg/kg, IG measured daily for 30 days by H and E staining based histological analysis; assay type: organism-based; conditions: in vivo, po, 720 h, dose 25-250 mg/kg, time 30 day; procedure, shortened: as §4
[16] = Subacute toxicity in BALB/c mouse assessed as effect on pancreas weight at 25 to 250 mg/kg, IG measured daily for 30 days; assay type: organism-based; conditions: in vivo, po, 720 h, dose 25-250 mg/kg, time 30 day
[17] = Selectivity ratio of IC50 for antiviral activity against wild type HIV1 IIIB infected in human TZM-bl cells to IC50 for antiviral activity against HIV1 harboring A17 mutant infected in human TZM-bl cells; assay type: toxicity, cell-based; conditions: human immunodeficiency virus 1; procedure, shortened: as §2
[18] = Subacute toxicity in BALB/c mouse assessed as effect on adrenal gland weight at 25 to 250 mg/kg, IG measured daily for 30 days; assay type: organism-based; conditions: in vivo, po, 720 h, dose 25-250 mg/kg, time 30 day
[19] = Selectivity ratio of IC50 for antiviral activity against wild type HIV1 IIIB infected in human TZM-bl cells to IC50 for antiviral activity against HIV1 harboring L100I/K103N double mutant infected in human TZM-bl cells; assay type: toxicity, cell-based; conditions: human immunodeficiency virus 1; procedure, shortened: as §2
[20] = AUC (0 to 24 hrs) in BALB/c mouse brain at 250 mg/kg, IG measured at 0.5 to 24 hrs by HPLC-MS analysis; assay type: ADME, organism-based; design: dose 250 mg/kg, time 0.5-24 hrs, route ig; conditions: po; procedure, shortened: as §3
[21] = Subacute toxicity in BALB/c mouse assessed as body weight gain at 25 to 250 mg/kg, IG measured daily for 30 days; assay type: organism-based; conditions: in vivo, po, 720 h, dose 25-250 mg/kg, time 30 day
Procedure, shortened: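 Male Balb/C mice (17 per group, initial weight 20.9 ± 0.8 g) were dosed intragastrically once daily for 30 days at 25 or 250 mg/kg. Doses were given as 2.5 or 25 mg/ml suspensions in 1% starch gel at 0.2 ml per 20 g; controls received starch gel alone. Weight, coat, mucous membranes and excretion were recorded throughout.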

[22] = tested on: Human immunodeficiency virus 1; assay: Antiviral activity against HIV1 harboring L100I/K103N double mutant infected in human TZM-bl cells; assay type: functional, organism-based; conditions: Human immunodeficiency virus 1, TZM-bl
[23] = Subacute toxicity in BALB/c mouse assessed as pathological change in liver at 25 to 250 mg/kg, IG measured daily for 30 days by H and E staining based histological analysis; assay type: organism-based; conditions: in vivo, po, 720 h, dose 25-250 mg/kg, time 30 day; procedure, shortened: as §4

Chain of Voltage-gated inwardly rectifying potassium channel KCNH2 (Q12809 whole entry): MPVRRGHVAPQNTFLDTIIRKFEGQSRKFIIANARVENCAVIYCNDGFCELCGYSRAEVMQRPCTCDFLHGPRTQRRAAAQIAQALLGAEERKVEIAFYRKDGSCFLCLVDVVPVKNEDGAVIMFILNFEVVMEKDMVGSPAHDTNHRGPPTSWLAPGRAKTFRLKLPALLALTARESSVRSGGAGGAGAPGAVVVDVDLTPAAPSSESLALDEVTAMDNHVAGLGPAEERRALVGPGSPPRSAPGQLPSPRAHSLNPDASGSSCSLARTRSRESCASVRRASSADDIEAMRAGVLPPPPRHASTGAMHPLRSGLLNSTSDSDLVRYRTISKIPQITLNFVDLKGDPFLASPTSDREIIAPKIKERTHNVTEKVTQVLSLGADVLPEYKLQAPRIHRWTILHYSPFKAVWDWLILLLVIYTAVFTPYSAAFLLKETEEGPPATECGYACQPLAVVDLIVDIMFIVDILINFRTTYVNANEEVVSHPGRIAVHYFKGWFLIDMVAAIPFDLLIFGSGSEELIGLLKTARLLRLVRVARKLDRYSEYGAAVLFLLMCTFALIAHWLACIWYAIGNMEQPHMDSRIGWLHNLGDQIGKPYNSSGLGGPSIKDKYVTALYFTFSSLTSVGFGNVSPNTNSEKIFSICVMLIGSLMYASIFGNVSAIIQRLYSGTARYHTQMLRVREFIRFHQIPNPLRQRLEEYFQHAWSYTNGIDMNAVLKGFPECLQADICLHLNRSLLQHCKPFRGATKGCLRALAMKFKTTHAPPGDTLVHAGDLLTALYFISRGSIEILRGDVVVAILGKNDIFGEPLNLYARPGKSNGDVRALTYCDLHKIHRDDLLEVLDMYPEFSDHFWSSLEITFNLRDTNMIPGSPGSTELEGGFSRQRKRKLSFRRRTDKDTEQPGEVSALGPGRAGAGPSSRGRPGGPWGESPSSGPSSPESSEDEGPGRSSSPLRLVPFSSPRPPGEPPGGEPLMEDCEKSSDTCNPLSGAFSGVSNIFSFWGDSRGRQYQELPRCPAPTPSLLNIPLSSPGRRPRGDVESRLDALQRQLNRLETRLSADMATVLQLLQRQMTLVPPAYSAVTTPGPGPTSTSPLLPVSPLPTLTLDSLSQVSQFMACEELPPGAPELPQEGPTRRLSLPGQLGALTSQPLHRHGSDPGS

N#C/C=C/c1ccc2c(S(=O)(=O)n3nc(Nc4ccc(C#N)c(Cl)c4)nc3N)cccc2c1
Activity [1]: Toxic
Activity [2]: Non-Toxic
Ratio IC50 [3]: 16
Cmax [4]: 81.4 ng/mL
Activity [5]: Non-Toxic
Activity [6]: Non-Toxic
Activity [7]: Non-Toxic
AUC(0-t) [8]: 397 µg·h/mL
Activity [9]: Non-Toxic
Activity [10]: Non-Toxic
Activity [11]: Non-Toxic
IC50 [12]: 11.5 µM
Cmax [13]: 40.3 ng/100 mg
Activity [14]: Non-Toxic
Activity [15]: Non-Toxic
Activity [16]: Non-Toxic
Ratio IC50 [17]: 5.6
Activity [18]: Non-Toxic
Ratio IC50 [19]: 75
AUC(0-t) [20]: 142 µg·h/mL
Activity [21]: Non-Toxic
IC50 [22]: 1.05 µM
Activity [23]: Toxic
